# Compound activity as filed in PubChem.
# CHO parental Ca: ATP-evoked calcium signal inhibitors, parental CHO, primary screen, counter-screen for OX1R antagonist project, cell-based, fluorescence, Fluo-8 calcium dye; parental CHO-K1, ATP-induced calcium, Fluo-8 fluorescence; hit rate 0.63% among 330,000; inhibition, % at 5.6 µM; AID 463079, 2010;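 active = inhibition above that plate's mean sample inhibition plus 3 SD, cut at about 26% in these data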;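 also: 0% = ATP-challenged DMSO wells and 100% = DMSO wells without ATP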
#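 test system = CHO parental line | reagent = ATP stimulus | measured by = intracellular calcium via Fluo-8 no-wash fluorescent dye | control set = ATP and no-ATP DMSO wells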
# TAAR1 antag: human TAAR1 antagonists, primary screen, Fluo-8 calcium fluorescence, CHO RD-HGA16 cells; Trace amine-associated receptor 1 (Homo sapiens), Q96RJ0; antagonist; inhibition, % at 3 µM; hit rate 1.5% among 360,000;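 active = inhibition above a per-plate cutoff, the mean inhibition of test compounds on that plate plus 3 SD, cut at about 49% in these data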;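 also: 0% = DMSO plus EC80 beta-PEA response and 100% = DMSO alone without agonist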
#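 System: RD-HGA16 CHO cells with stable hTAAR1 and Gα16 | Probe or stimulus: EC80 β-phenethylamine stimulus | Dosing: 3 µM, single point | Times: Dye loading 75 min at 37 °C, then 30 min room temperature | Measured by: Fluo-8 calcium-sensitive fluorescence | Read-out basis: % inhibition of agonist calcium response | Replicates: n of 1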
# OX1R antag-1: antagonists of human orexin 1 receptor (OX1R). Orexin/Hypocretin receptor type 1 (Homo sapiens), O43613. OX1R-expressing cells, FRET antagonist read-out. inhibition, % at 6.6 µM. hit rate 1.8% among 330,000; in the data active = inhibition mostly above about 38%, no sharp cut-off; inactive = mostly below about 40%;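 also: 0% = agonist challenge alone and 100% = reference antagonist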
# OX1R antag-2: OX1R (HCRTR1) antagonists, primary screen, fluorescence, CHO/OX1R cells, Fluo-8 calcium, orexin A. Orexin/Hypocretin receptor type 1 (Homo sapiens), O43613. Fluo-8 calcium fluorescence. inhibition, % at 5 µM. hit rate 0.43% among 330,000. AID 434989, 2010;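 active = inhibition above its plate's threshold, mean inhibition of all tested compounds on the plate plus 3 SD, cut at about 37% in these data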;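 also: 0% = orexin A challenge wells and 100% = SB-334867-A antagonist wells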
# GPR7 antag: GPR7 receptor antagonists, primary screen, cell-based, fluorescence, single concentration. GPR7-expressing cells, fluorescence antagonist assay. inhibition, % at 4.4 µM. hit rate 1.1% among 290,000; in the data active = inhibition above about 16%, passing the limit was not always enough;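 also: cells stimulated with the agonist NPW; 0% = agonist with vehicle and 100% = vehicle without agonist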
# Target sequence (P48145 whole entry, looked up): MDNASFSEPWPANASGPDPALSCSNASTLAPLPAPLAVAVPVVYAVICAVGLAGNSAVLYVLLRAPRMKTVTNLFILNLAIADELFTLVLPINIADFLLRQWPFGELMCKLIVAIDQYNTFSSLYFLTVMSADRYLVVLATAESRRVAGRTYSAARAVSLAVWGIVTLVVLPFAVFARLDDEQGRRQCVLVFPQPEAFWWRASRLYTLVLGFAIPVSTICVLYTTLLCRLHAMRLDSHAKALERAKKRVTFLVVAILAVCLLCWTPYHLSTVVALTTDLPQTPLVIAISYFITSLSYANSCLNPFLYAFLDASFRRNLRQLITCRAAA
# TAAR1 agonist: human TAAR1 agonists, primary screen, Fluo-8 calcium fluorescence, CHO RD-HGA16 cells; vehicle wells 0%, saturating PEA agonist 100%; AID 624467, 2012; hit rate 0.99% among 360,000; Trace amine-associated receptor 1 (Homo sapiens), Q96RJ0; activation, % at 3 µM;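 active = activation above the mean activation of all test compounds in the run plus 3 SD, cut at about 38% in these data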
#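 System: CHO-derived RD-HGA16 cells with stable Gα16 and human TAAR1 / Times: 17-24 h plating, Fluo-8 75 min 37 °C, 30 min RT / Technique: calcium-sensitive Fluo-8 signal, excitation 470-495, emission 515-575 nm / Measure: % activation relative to PEA EC100 response / Benchmarks: DMSO and PEA EC100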
# OX1R HTRF conf: OX1R (HCRTR1) antagonists, confirmation, cell-based, HTRF; shares compounds with OX1R antag-1; OX1R-expressing cells, HTRF antagonist assay; inhibition, % at 6.6 µM; hit rate 49% among 1,800; AID 492964, 2010; in the data active = inhibition above about 55%;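 also: CHO cells expressing OX1R stimulated with orexin A at about EC80; 0% = agonist challenge alone and 100% = reference antagonist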
# CHO-K1 HTRF: signal inhibition in parental CHO-K1 cells, counter-screen for OX1R antagonist project, cell-based, HTRF. shares compounds with OX1R antag-1. inhibition, % at 6.6 µM. HTRF counterscreen. AID 493232, 2011. hit rate 48% among 1,800; in the data active = inhibition above about 17%;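 also: 0% = agonist challenge with vehicle and 100% = vehicle alone without agonist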
# * = called active by the depositor; · = no result shown. Most compounds without a hit are left out; they make up all but 4.5% or so of the library.
SMILES,CHO parental Ca,TAAR1 antag,OX1R antag-1,OX1R antag-2,GPR7 antag,TAAR1 agonist,OX1R HTRF conf,CHO-K1 HTRF
O=[N+]([O-])C1=CC=C2C(=NC3(CCCCC3)N2O)C1=NCCO,-6,3,83*,-2,-6,1,73*,112*
c1ccc2c(-c3nc4ncccc4o3)cccc2c1,-18,8,90*,-7,-7,22,89*,10
O=C(N/N=C/C=C/c1ccccc1)c1ccncc1,-6,-26,33,-7,-9,3,·,·
Cc1ccc2cc3cc(C(=O)NCCCN4CCCC4=O)oc3nc2c1,-8,-13,22,-15,-1,-1,·,·
Oc1ccc(C[C@H]2CNCCN2CCC23CC4CC(CC(C4)C2)C3)cc1,8,-13,21,9,·,36,·,·
O=C(NCc1ccccc1CN1CCCC1)c1ccc(S(=O)(=O)Nc2ccccc2)cc1,·,-20,·,·,·,25,·,·
COc1cccc2oc3ccc(C#Cc4ccccn4)cc3c(=O)c12,-17,17,85*,4,-12,8,91*,0
CCN1CCN(C2=C(NS(=O)(=O)c3ccc(NC(C)=O)cc3)C(=O)c3ccccc3C2=O)CC1,-18,-8,94*,-12,0,4,59*,104*
CCCN1CCCCC(NC(=O)c2ccc(F)c(F)c2)C1=O (stereo not drawn),·,-21,·,·,·,0,·,·
Cc1cccc(C)c1NC(=O)CSc1ncnc2[nH]ncc12,-12,-3,4,10,·,4,·,·
O=C1c2ccc(Oc3ccc4c(c3)C(=O)N(CCCO)C4=O)cc2C(=O)N1CCCO,-20,-7,136*,-5,-10,18,45,25*
COc1ccc2cc3c(N)c(C(=O)N4CCCC4)sc3nc2c1,-11,-10,98*,6,-11,2,89*,11
Cc1cc(C)n2[nH]c(=O)c(N=Nc3ccc(S(N)(=O)=O)cc3)c2n1,-5,17,88*,-13,3,0,57*,85*
O=C(NC1=NCCS1)c1ccc(Cl)cc1,2,-7,15,2,10,5,·,·
O=C(NCc1ccc(Cl)cc1)C1CCN(S(=O)(=O)c2cccnc2)CC1,-7,-9,4,-10,-7,0,·,·
Cc1nn2c(nc1=O)SCC(c1ccccc1)=N2,-2,5,145*,-15,-9,6,39,62*
CC(Cl)C(=O)Nc1cc(C(F)(F)F)ccc1N1CCOCC1 (stereo not drawn),0,-13,94*,-22,-13,-1,16,-4
Cc1nn(-c2ccccc2)c(Cl)c1C(=O)NCC(=O)O,-6,10,3,-1,-5,-1,·,·
N#Cc1nc2ccccc2n1OCc1ccccc1,·,2,·,·,·,-1,·,·
CCN(CC)c1ccc(/C=N/O)cc1,10,-3,2,-20,-15,-2,·,·
N#Cc1ncc(-c2ccc3c(c2)OCCOCCOCCOCCOCCO3)nc1C#N,-11,-10,109*,-12,-3,4,32,4
COc1c(C)cc(C(=O)C2CCCN(C(=O)c3cccc(-n4cccn4)c3)C2)cc1C (stereo not drawn),-9,1,89*,-8,-22,-1,81*,3
CCOc1cc(/C=N\NC(=O)c2ccc(C)nc2)cc([N+](=O)[O-])c1O,-1,1,28,6,-3,11,·,·
